# Columns and labels:
# [1] = Binding affinity to chimpanzee P2Y14 receptor; set-up: species or system Pan troglodytes
# [2] = Oral bioavailability in mouse at 75 mg/kg bid; type: ADME, organism-based; conditions: in vivo
# [3] = Half life in mouse at 75 mg/kg, po bid; type: ADME, organism-based; set-up: dose 75 mg/kg, route oral; conditions: in vivo
# [4] = Clearance in mouse at 75 mg/kg, po bid; type: ADME, organism-based; set-up: dose 75 mg/kg, route oral; conditions: in vivo
# Albumin = Albumin (Homo sapiens, UniProt P02768); test: Binding affinity to 4.5 % human serum albumin
# [5] = Binding affinity to chimpanzee P2Y14 receptor in presence of 2% human serum albumin; set-up: species or system Pan troglodytes
# [6] = Metabolic stability in whole blood after 1 hr
# [7] = Oral bioavailability in mouse at 50 mg/kg; type: ADME, organism-based; conditions: in vivo
# Outline: (§1)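 Mice dosed orally at 50 mg/kg in 0.25% methocel. Plasma levels of the parent zwitterion were measured for both the parent and the ester prodrugs, giving AUC, 24 h concentration and clearance. For prodrugs, bioavailability is expressed as virtual F, based on parent-drug exposure.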
# [8] = Plasma concentration in mouse at 50 mg/kg, po after 24 hrs; type: ADME, organism-based; set-up: dose 50 mg/kg, route oral; outline: as §1
# Mus musculus = test: (§2) AUC in mouse at 50 mg/kg, po after 24 hrs; type: ADME, organism-based, Plasma; set-up: time < 24 hr, dose 50 mg/kg, route oral; conditions: in vivo, 24 h; outline: as §1
# [9] = as §2; type: ADME, organism-based, Plasma; set-up: time < 24 hr, dose 50 mg/kg, route oral; conditions: plasma; outline: as §1
# Albumin, sequence (P02768 whole entry): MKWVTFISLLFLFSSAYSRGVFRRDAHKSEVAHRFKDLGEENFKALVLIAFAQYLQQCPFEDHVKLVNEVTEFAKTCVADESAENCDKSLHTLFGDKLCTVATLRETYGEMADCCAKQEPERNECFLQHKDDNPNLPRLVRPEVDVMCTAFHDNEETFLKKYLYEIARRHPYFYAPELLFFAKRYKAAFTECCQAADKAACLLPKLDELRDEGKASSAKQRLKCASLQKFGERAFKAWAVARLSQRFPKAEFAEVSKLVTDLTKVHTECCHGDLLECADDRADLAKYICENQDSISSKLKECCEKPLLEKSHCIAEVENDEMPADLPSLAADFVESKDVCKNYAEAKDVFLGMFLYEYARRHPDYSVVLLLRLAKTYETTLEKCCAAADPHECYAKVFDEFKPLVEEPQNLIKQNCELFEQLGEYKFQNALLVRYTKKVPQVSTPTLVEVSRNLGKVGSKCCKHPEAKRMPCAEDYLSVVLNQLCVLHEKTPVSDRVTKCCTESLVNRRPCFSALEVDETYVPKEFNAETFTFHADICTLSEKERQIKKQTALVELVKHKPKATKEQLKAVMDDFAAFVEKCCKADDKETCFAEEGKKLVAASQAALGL
Structure (SMILES),Ki [1],Ki [5],Stability [6],bioavailability [7],concentration at 24 h [8],other results
O=C(O)c1cc(-c2ccc([C@@H](O)C(F)F)cc2)c2ccc(-c3ccc(C(F)(F)F)cc3)cc2c1,4 nM,1290 nM,,,,bioavailability [2]: 67%; half-life [3]: 3 h; CL/F [4]: 1.6 mL/min/kg; Activity (Albumin): > 99%
CC(=O)OCOC(=O)c1cc(-c2ccc(C3CCNCC3)cc2)c2ccc(-c3ccc(C(F)(F)F)cc3)cc2c1,,,Unstable,,,
CC(OCC(=O)C(C)C)OC(=O)c1cc(-c2ccc(C3CCNCC3)cc2)c2ccc(-c3ccc(C(F)(F)F)cc3)cc2c1 (stereo not drawn),,,Unstable,,,
CN(C)CCOC(=O)c1cc(-c2ccc(C3CCNCC3)cc2)c2ccc(-c3ccc(C(F)(F)F)cc3)cc2c1,,,Unstable,,,
CN(C)C(=O)COC(=O)c1cc(-c2ccc(C3CCNCC3)cc2)c2ccc(-c3ccc(C(F)(F)F)cc3)cc2c1,,,Unstable,67%,2280 nM,AUC (Mus musculus): 54 µM·h
O=C(O)c1cc(-c2ccc(C3CCNCC3)cc2)c2ccc(-c3ccc(C(F)(F)F)cc3)cc2c1 [PPTN],1.9 nM,35 nM,,5%,680 nM,AUC at 24 h [9]: 23 µM·h

# Reference: ChEMBL document CHEMBL1799926, “Applying the pro-drug approach to afford highly bioavailable antagonists of P2Y(14)” (Bioorg Med Chem Lett, 2011)
